From ChEMBL document CHEMBL1131215, “Anhydrolide macrolides. 1. Synthesis and antibacterial activity of 2,3-anhydro-6-O-methyl 11,12-carbamate erythromycin A analogues” (1998)
≈ marks a conversion by molar mass, not a printed value.

Assays:
Assay type in all cases: functional
[1] = test system: Streptococcus pyogenes; assay: In vitro antibacterial activity against 930 strain of Streptococcus pyogenes; conditions: Streptococcus pyogenes
In short: (§1)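 MIC determined by standard agar dilution; values in μg/mL.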

[2] = test system: Streptococcus pneumoniae; assay: In vitro antibacterial activity against 5979 strain of Streptococcus pneumoniae; in short: as §1
[3] = test system: Staphylococcus aureus; assay: In vitro antibacterial activity against A5177 strain of Staphylococcus aureus; conditions: Staphylococcus aureus; in short: as §1
[4] = test system: Streptococcus pneumoniae; assay: In vitro antibacterial activity against ATCC 6303 strain of Streptococcus pneumoniae; conditions: Streptococcus pneumoniae, ATCC 6303; in short: as §1
[5] = test system: Streptococcus pneumoniae; assay: In vivo antibacterial activity in mice infected with Streptococcus pneumoniae ATCC 6303
[6] = test system: Mus musculus; assay: Effective dose when administered orally in mice infected with Staphylococcus aureus NCTC-10649M.; conditions: po
In short: (§2)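 Mice infected intraperitoneally with 1000 × LD₅₀ (S. aureus) or […] × LD₅₀ (S. pneumoniae). Compound given orally (po) or subcutaneously (sc) at 1 and 5 h post-infection. ED₅₀ expressed in mg/kg/day with 95% confidence interval.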

[7] = test system: Staphylococcus aureus; assay: In vitro antibacterial activity against 6538P strain of Staphylococcus aureus; in short: as §1
[8] = test system: Streptococcus pyogenes; assay: In vitro antibacterial activity against PIU 2548 strain of Streptococcus pyogenes; in short: as §1
[9] = test system: Haemophilus influenzae; assay: In vitro antibacterial activity against DILL strain of Haemophilus influenzae.; in short: as §1
[10] = test system: Staphylococcus aureus; assay: In vivo antibacterial activity in mice infected with Staphylococcus aureus NCTC-10649M.
[11] = test system: Mus musculus; assay: Effective dose when administered orally in mice infected with Streptococcus pneumoniae ATCC 6303; conditions: po; in short: as §2
[12] = In vitro antibacterial activity against A-5278 strain of Staphylococcus aureus; conditions: Staphylococcus aureus; in short: as §1
[13] = test system: Streptococcus pneumoniae; assay: In vitro antibacterial activity against 5649 strain of Streptococcus pneumoniae; conditions: Streptococcus pneumoniae; in short: as §1
[14] = test system: Mus musculus; assay: Effective dose when administered subcutaneously in mice infected with Staphylococcus aureus NCTC-10649M.; conditions: sc; in short: as §2
[15] = test system: Mus musculus; assay: Effective dose when administered subcutaneously in mice infected with Streptococcus pneumoniae ATCC 6303; conditions: sc; in short: as §2
[16] = test system: Streptococcus pneumoniae; assay: In vitro antibacterial activity against Streptococcus pneumoniae 5979; in short: as §1

Compound	MIC [1]	MIC [2]	MIC [3]	MIC [4]	MIC [5]	ED50 [6]	MIC ([7]; Staphylococcus aureus)	MIC ([8]; Streptococcus pyogenes)	MIC [9]	MIC [10]	ED50 [11]	MIC [12]	MIC [13]	ED50 [14]	ED50 [15]	MIC [16]	MIC [7]	MIC [8]
CC[C@H]1OC(=O)/C(C)=C/[C@H](C)[C@@H](O[C@@H]2O[C@H](C)C[C@H](N(C)C)[C@H]2O)[C@@](C)(OC)C[C@@H](C)C(=O)[C@H](C)[C@H]2N(CCc3ccc(F)cc3)C(=O)O[C@]12C	25 µg/mL (≈ 34.8 µM)	32 µg/mL (≈ 44.5 µM)	0.39 µg/mL (≈ 0.542 µM)	0.125 µg/mL (≈ 0.174 µM)	0.125 µg/mL (≈ 0.174 µM)	> 100 mg/kg/day	0.39 µg/mL (≈ 0.542 µM)	0.39 µg/mL (≈ 0.542 µM)	16 µg/mL (≈ 22.3 µM)	0.39 µg/mL (≈ 0.542 µM)	> 40 mg/kg/day	50 µg/mL (≈ 69.6 µM)	1 µg/mL (≈ 1.39 µM)	–	–	–	–	–
CC[C@H]1OC(=O)/C(C)=C/[C@H](C)[C@@H](O[C@@H]2O[C@H](C)C[C@H](N(C)C)[C@H]2O)[C@@](C)(OC)C[C@@H](C)C(=O)[C@H](C)[C@H]2N(CCCOc3ccc4ccccc4c3)C(=O)O[C@]12C	3.1 µg/mL (≈ 3.97 µM)	8 µg/mL (≈ 10.2 µM)	0.39 µg/mL (≈ 0.499 µM)	0.03 µg/mL (≈ 0.0384 µM)	–	–	0.2 µg/mL (≈ 0.256 µM)	0.39 µg/mL (≈ 0.499 µM)	64 µg/mL (≈ 81.9 µM)	–	–	25 µg/mL (≈ 32 µM)	2 µg/mL (≈ 2.56 µM)	–	–	–	–	–
CC[C@H]1OC(=O)/C(C)=C/[C@H](C)[C@@H](O[C@@H]2O[C@H](C)C[C@H](N(C)C)[C@H]2O)[C@@](C)(OC)C[C@@H](C)C(=O)[C@H](C)[C@H]2N(CCc3ccc([N+](=O)[O-])cc3)C(=O)O[C@]12C	25 µg/mL (≈ 33.5 µM)	64 µg/mL (≈ 85.8 µM)	0.1 µg/mL (≈ 0.134 µM)	0.06 µg/mL (≈ 0.0804 µM)	0.06 µg/mL (≈ 0.0804 µM)	50.1 mg/kg/day	0.1 µg/mL (≈ 0.134 µM)	0.1 µg/mL (≈ 0.134 µM)	16 µg/mL (≈ 21.5 µM)	0.1 µg/mL (≈ 0.134 µM)	> 20 mg/kg/day	50 µg/mL (≈ 67 µM)	1 µg/mL (≈ 1.34 µM)	> 40 mg/kg/day	> 8 mg/kg/day	–	–	–
CC[C@H]1OC(=O)/C(C)=C/[C@H](C)[C@@H](O[C@@H]2O[C@H](C)C[C@H](N(C)C)[C@H]2O)[C@@](C)(OC)C[C@@H](C)C(=O)[C@H](C)[C@H]2N(CCc3cccs3)C(=O)O[C@]12C	25 µg/mL (≈ 35.4 µM)	32 µg/mL (≈ 45.3 µM)	0.39 µg/mL (≈ 0.552 µM)	0.125 µg/mL (≈ 0.177 µM)	–	–	0.39 µg/mL (≈ 0.552 µM)	0.2 µg/mL (≈ 0.283 µM)	16 µg/mL (≈ 22.6 µM)	–	–	50 µg/mL (≈ 70.7 µM)	0.5 µg/mL (≈ 0.707 µM)	–	–	–	–	–
CC[C@H]1OC(=O)/C(C)=C/[C@H](C)[C@@H](O[C@@H]2O[C@H](C)C[C@H](N(C)C)[C@H]2O)[C@@](C)(OC)C[C@@H](C)C2=NCCN3C(=O)O[C@@]1(C)[C@H]3[C@H]2C	–	–	0.78 µg/mL (≈ 1.25 µM)	0.25 µg/mL (≈ 0.402 µM)	0.25 µg/mL (≈ 0.402 µM)	66.1 mg/kg/day	0.78 µg/mL (≈ 1.25 µM)	0.2 µg/mL (≈ 0.322 µM)	16 µg/mL (≈ 25.7 µM)	0.05 µg/mL (≈ 0.0804 µM)	8 mg/kg/day	–	1 µg/mL (≈ 1.61 µM)	> 40 mg/kg/day	7.5 mg/kg/day	–	–	–
CC[C@H]1OC(=O)/C(C)=C/[C@H](C)[C@@H](O[C@@H]2O[C@H](C)C[C@H](N(C)C)[C@H]2O)[C@@](C)(OC)C[C@@H](C)C(=O)[C@H](C)[C@H]2N(CCc3cccc(C(F)(F)F)c3)C(=O)O[C@]12C	6.2 µg/mL (≈ 8.06 µM)	16 µg/mL (≈ 20.8 µM)	0.78 µg/mL (≈ 1.01 µM)	0.125 µg/mL (≈ 0.163 µM)	–	–	0.39 µg/mL (≈ 0.507 µM)	0.78 µg/mL (≈ 1.01 µM)	32 µg/mL (≈ 41.6 µM)	–	–	25 µg/mL (≈ 32.5 µM)	1 µg/mL (≈ 1.3 µM)	–	–	–	–	–
CC[C@H]1OC(=O)/C(C)=C/[C@H](C)[C@@H](O[C@@H]2O[C@H](C)C[C@H](N(C)C)[C@H]2O)[C@@](C)(OC)C[C@@H](C)C(=O)[C@H](C)[C@H]2N(CCc3ccc(Cl)c(Cl)c3)C(=O)O[C@]12C	6.2 µg/mL (≈ 8.05 µM)	8 µg/mL (≈ 10.4 µM)	0.39 µg/mL (≈ 0.507 µM)	0.12 µg/mL (≈ 0.156 µM)	0.12 µg/mL (≈ 0.156 µM)	> 100 mg/kg/day	0.39 µg/mL (≈ 0.507 µM)	0.2 µg/mL (≈ 0.26 µM)	32 µg/mL (≈ 41.6 µM)	0.39 µg/mL (≈ 0.507 µM)	> 40 mg/kg/day	12.5 µg/mL (≈ 16.2 µM)	2 µg/mL (≈ 2.6 µM)	> 40 mg/kg/day	> 16 mg/kg/day	–	–	–
CC[C@H]1OC(=O)/C(C)=C/[C@H](C)[C@@H](O[C@@H]2O[C@H](C)C[C@H](N(C)C)[C@H]2O)[C@@](C)(OC)C[C@@H](C)C(=O)[C@H](C)[C@H]2N(CCc3ccc(Br)cc3)C(=O)O[C@]12C	6.2 µg/mL (≈ 7.95 µM)	16 µg/mL (≈ 20.5 µM)	0.39 µg/mL (≈ 0.5 µM)	0.125 µg/mL (≈ 0.16 µM)	0.125 µg/mL (≈ 0.16 µM)	> 100 mg/kg/day	0.39 µg/mL (≈ 0.5 µM)	0.39 µg/mL (≈ 0.5 µM)	16 µg/mL (≈ 20.5 µM)	0.39 µg/mL (≈ 0.5 µM)	> 100 mg/kg/day	25 µg/mL (≈ 32.1 µM)	1 µg/mL (≈ 1.28 µM)	–	–	–	–	–
CC[C@H]1OC(=O)/C(C)=C/[C@H](C)[C@@H](O[C@@H]2O[C@H](C)C[C@H](N(C)C)[C@H]2O)[C@@](C)(OC)C[C@@H](C)C(=O)[C@H](C)[C@H]2N(CCc3ccccc3)C(=O)O[C@]12C	25 µg/mL (≈ 35.7 µM)	–	0.1 µg/mL (≈ 0.143 µM)	0.03 µg/mL (≈ 0.0428 µM)	–	–	0.39 µg/mL (≈ 0.556 µM)	0.01 µg/mL (≈ 0.0143 µM)	32 µg/mL (≈ 45.7 µM)	–	–	50 µg/mL (≈ 71.3 µM)	1 µg/mL (≈ 1.43 µM)	–	–	64 µg/mL (≈ 91.3 µM)	–	–
CC[C@H]1OC(=O)/C(C)=C/[C@H](C)[C@@H](O[C@@H]2O[C@H](C)C[C@H](N(C)C)[C@H]2O)[C@@](C)(OC)C[C@@H](C)C(=O)[C@H](C)[C@H]2N(CCc3cccc(OC)c3)C(=O)O[C@]12C	25 µg/mL (≈ 34.2 µM)	64 µg/mL (≈ 87.6 µM)	0.39 µg/mL (≈ 0.534 µM)	0.25 µg/mL (≈ 0.342 µM)	0.25 µg/mL (≈ 0.342 µM)	> 100 mg/kg/day	0.39 µg/mL (≈ 0.534 µM)	0.39 µg/mL (≈ 0.534 µM)	16 µg/mL (≈ 21.9 µM)	0.39 µg/mL (≈ 0.534 µM)	> 100 mg/kg/day	–	2 µg/mL (≈ 2.74 µM)	–	–	–	–	–
CC[C@H]1OC(=O)/C(C)=C/[C@H](C)[C@@H](O[C@@H]2O[C@H](C)C[C@H](N(C)C)[C@H]2O)[C@@](C)(OC)C[C@@H](C)C(=O)[C@H](C)[C@H]2NC(=O)O[C@@]21C (stereo in doubt; 6)	–	–	0.78 µg/mL (≈ 1.31 µM)	0.25 µg/mL (≈ 0.419 µM)	0.25 µg/mL (≈ 0.419 µM)	35.8 mg/kg/day	–	–	–	1.56 µg/mL (≈ 2.61 µM)	> 40 mg/kg/day	–	0.5 µg/mL (≈ 0.838 µM)	–	–	–	1.56 µg/mL (≈ 2.61 µM)	0.2 µg/mL (≈ 0.335 µM)
CC[C@H]1OC(=O)[C@H](C)[C@@H](O[C@H]2C[C@@](C)(OC)[C@@H](O)[C@H](C)O2)[C@H](C)[C@@H](O[C@@H]2O[C@H](C)C[C@H](N(C)C)[C@H]2O)[C@](C)(OC)C[C@@H](C)C(=O)[C@H](C)[C@@H](O)[C@]1(C)O [CLARITHROMYCIN]	–	–	–	–	0.004 µg/mL (≈ 0.00535 µM)	–	–	–	–	0.03 µg/mL (≈ 0.0401 µM)	–	–	–	–	–	–	–	–
